Data reported in paper PMC9673813 (International Journal of Nanomedicine, 2022).
Converted amounts (≈) assume the structure as drawn. Where two headings read alike, the source gives them in different places.

Experiments:
[1] = Pharmacokinetics in SD rats; type: in vivo; settings: 10 mg/kg
In short: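 SD rats (n=5/group) were injected with 10 mg/kg. Blood (0.3 mL) was collected at 0.08–120 h into heparin tubes and centrifuged. Plasma (100 μL) was extracted with methanol:ethyl acetate 10:90 and analysed by HPLC: C18 column, acetonitrile–phosphate water pH 4.0 65:35, 0.8 mL/min, 30 °C, 227 nm. Results are mean ± SEM.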

[2] = test system: breast cancer cell line MCF-7; assay: In vitro cytotoxicity assay; type: cell-based; settings: Homo sapiens
In short: (§1)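 Cells grown in high-glucose DMEM with 10% FBS and 1% penicillin/streptomycin at 37°C, 5% CO2. Log-phase cells trypsinized, seeded at 5×10³/well, grown 24 h. Test formulations and blank nanoparticles added at 5, 10, 20, 40, 80 ug/mL for 24, 48, 72 or 96 h. MTT (5 mg/mL stock) added for 3–4 h, formazan dissolved in DMSO, A490 read. Inhibition rate calculated from blank-, control- and test-well OD. Dose–effect curves plotted; n=3.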

[3] = In vitro release investigation; type: physicochemical
In short: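 Test formulation (1 mL, 200 ug/mL) was placed in a dialysis bag (8000–14,000 Da) in 200 mL PBS with 0.2% Tween-80, at 37 °C and 120 r/min. 3 mL of medium was withdrawn and replaced at 0.25–168 h. Samples were centrifuged at 8000 r/min for 10 min, and supernatant was analysed by HPLC for cumulative release. Data were fitted to zero-order, first-order and Higuchi models, with r² calculated; n=3.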

[4] = In vivo acute toxicity; set-up: species or system BALB/c mice; settings: single i.p. 40 mg/kg
In short: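 Female BALB/c mice, 7 weeks, 20 ± 3 g, n=10/group, received a single intraperitoneal 40 mg/kg dose; saline control at equal volume. Status and deaths were recorded daily, and survival was followed over 10 days. Heart, liver and kidney from three randomly selected mice per group were H&E-stained for pathology.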

[5] = test system: MCF-7 tumor; assay: In vivo antitumor assessment in MCF-7 tumor-bearing nude mice; set-up: species or system BALB/c nude mice
In short: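 Female BALB/c nude mice, 4 weeks old, were inoculated in the left armpit with 0.1 mL MCF-7 suspension (3 × 10⁷ cells/mL). Dosing started at ~100 mm³ (n=10/group; saline control): 10 mg/kg intraperitoneally every 3 days for 20 days. Body weight and tumor volume (V = π/6·AB²) were measured every 3 days, and deaths tallied every 5 days. Tumors were weighed on day 20; IR = 1 − drug/control tumor weight. Procedures were blinded.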

[6] = In vivo cumulative toxicity; set-up: species or system BALB/c mice
[7] = test system: normal hepatocyte cell line L02; assay: In vitro cytotoxicity assay; type: cell-based
In short: as §1

With `CC(=O)O[C@H]1C(=O)[C@@]2(C)[C@H]([C@H](OC(=O)c3ccccc3)[C@]3(O)C[C@H](OC(=O)[C@H](O)[C@@H](NC(=O)c4ccccc4)c4ccccc4)C(C)=C1C3(C)C)[C@]1(OC(C)=O)CO[C@@H]1C[C@@H]2O` [PTX, Paclitaxel] the “time up to which plasma PTX concentration stayed detectable” value ([1]; SD rats, intravenous injection, sampling to 120 h) was 12 h, the AUC(0-t) ([1]; SD, rat, plasma, iv) was 2380 ± 276 ng·h/mL and the MRT last ([1]; SD, rat, plasma, iv) was 4.94 ± 0.653 h. The Tmax ([1]; SD, rat, plasma, iv) was 0.25 ± 0.02 h, the Vd ([1]; SD, rat, plasma, iv) was 54.5 ± 8.53 L/kg and the clearance ([1]; SD, rat, plasma, iv) was 57.2 mL/min/kg. The half-life ([1]; SD, rat, plasma, iv) was 11 ± 0.773 h, the IC50 ([2]; MCF7, 24 h, read-out: IC50 24 h) was greater than 80 µg/mL and the IC50 ([2]; MCF7, 48 h, read-out: IC50 48 h) was 64.3 ± 5.73 µg/mL (≈ 75.3 µM). For the same compound, the IC50 ([2]; MCF7, 72 h, read-out: IC50 72h) was 26.2 ± 2.68 µg/mL (≈ 30.7 µM), the IC50 ([2]; MCF7, 96 h, read-out: IC50 96h) was 12.7 ± 0.97 µg/mL (≈ 14.8 µM) and the “release model that the in vitro release behavior accords with” value [3] was “first-order model”. The “cumulative release rate at 24 h” value ([3]; PBS with 0.2% Tween-80, 37 °C, 24 h) was “over 60%”, the “First-Order Equation k1” value ([3]; rate constant of release) was 0.0711 and the “Higuchi's Equation kh” value ([3]; rate constant of release) was 7.2999. The “Zero Order Equation k0” value ([3]; rate constant of release) was 0.5097, the “pathology of heart, liver and kidney tissues (H&E), acute toxicity” value [4] was “severe necrosis” and the “mouse deaths in acute toxicity trial” value ([4]; n=10) was 10 mice all died within 5 h. For the same compound, the “deaths / survival of tumor-bearing nude mice during the test” value ([5]; 10 mg/kg i.p. every three days, 20 days) was “death of three nude mice”, the “tumor volume at 20 days / end of trial” value ([5]; 10 mg/kg i.p. every three days, day 20) was 1000 mm^3 and the tumor inhibition rate ([5]; 10 mg/kg i.p. every three days, day 20, by tumor weight) was 32.93%. For the same compound, the “change of average body weight of nude mice” value ([5]; 10 mg/kg, 20 days versus beginning) was “significant decrease”, the “cancer cell necrosis (H&E staining of tumors)” value ([5]; 10 mg/kg, after 20 days) was 25% and the “pathology of heart, liver and kidney tissues (H&E), cumulative toxicity” value ([6]; 10 mg/kg i.p. every three days for 60 days) was “Some damage to cells and muscle fibers”. For the same compound, the “mouse deaths within 60 days / throughout the experiment, cumulative toxicity” value ([6]; 10 mg/kg i.p. every three days for 60 days, n=10) was “all mice in this group died”, the “mouse deaths within seven days, cumulative toxicity” value ([6]; 10 mg/kg i.p. every three days, n=10) was “three mice died” and the IC50 ([7]; 24 h, read-out: IC50 24 h) was greater than 80 µg/mL. For the same compound, the IC50 ([7]; 48 h, read-out: IC50 48 h) was greater than 80 µg/mL, the IC50 ([7]; 72 h, read-out: IC50 72h) was 36.9 ± 3.18 µg/mL (≈ 43.2 µM) and the IC50 ([7]; 96 h, read-out: IC50 96h) was 17.3 ± 0.83 µg/mL (≈ 20.3 µM). For the same compound, the inhibition at 10 µg/mL ([7]; 96 h, read-out: inhibitory rate on cell growth higher than PTX-SLN@CUD) was 40.1%.
